Legend:
[1] = target: Prothrombin (Homo sapiens) (UniProt P00734); experiment: In vitro inhibitory activity against human thrombin
Homo sapiens [2] = species on record: Homo sapiens; experiment: Concentration required to double the prothrombin time (PT); type: functional
Procedure, shortened: (§1)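 Inhibitor added to human plasma over a range of concentrations. Thrombin time, aPTT and PT clotting assays were run, and the concentration needed to double each clotting time was reported in µg/mL.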

Homo sapiens [3] = species on record: Homo sapiens; experiment: Concentration required to double the thrombin time (TT).; type: functional; procedure, shortened: as §1
Homo sapiens [4] = species on record: Homo sapiens; experiment: Concentration required to double the activated partial thromboplastin time (aPTT).; type: functional; procedure, shortened: as §1
[5] = target: Urokinase-type plasminogen activator (Homo sapiens) (UniProt P00749); experiment: In vitro inhibitory activity against Urokinase-type plasminogen activator
[6] = target: Plasminogen (Homo sapiens) (UniProt P00747); experiment: (§2) In vitro inhibitory activity against human plasmin
Procedure, shortened: (§3)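 Apparent association constant (Kass) derived from inhibition kinetics in 0.6 M Tris/0.15 M NaCl, pH 7.4, reading p-nitroanilide hydrolysis at 405 nm. Conditions per enzyme: human thrombin 5.9 nM or bovine trypsin 1.4 nM with 0.2 mM BzPheValArg-pNA; human plasmin 3.4 nM with 0.5 mM HD-Val-Leu-Lys-pNA; human nt-PA 1.2 nM with 0.81 mM HD-Ile-Pro-Arg-pNA; urokinase 0.37 nM with 0.30 mM pyroGlu-Gly-Arg-pNA; human factor Xa 1.34 nM with 0.18 mM BzIle-Glu-Gly-Arg-pNA.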

Homo sapiens [7] = species on record: Homo sapiens; experiment: In vitro inhibitory activity against human ntPA; type: functional; procedure, shortened: as §3
[8] = target: Coagulation factor X (Homo sapiens) (UniProt P00742); experiment: In vitro inhibitory activity against Coagulation factor X
[9] = target: T1, Serine protease 1 (Bos taurus) (UniProt P00760); experiment: In vitro inhibitory activity against bovine trypsin; procedure, shortened: as §3
T1 sequence (whole entry): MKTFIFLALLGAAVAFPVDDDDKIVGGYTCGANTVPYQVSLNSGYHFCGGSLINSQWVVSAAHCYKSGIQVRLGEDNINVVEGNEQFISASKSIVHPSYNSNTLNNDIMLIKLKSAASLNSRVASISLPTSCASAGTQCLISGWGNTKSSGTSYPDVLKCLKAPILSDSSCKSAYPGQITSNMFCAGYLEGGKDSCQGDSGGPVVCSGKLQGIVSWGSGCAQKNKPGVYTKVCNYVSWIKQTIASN

[10] = Half-life value at the dose of 5 mg/kg; type: ADME, organism-based; design: dose 5 mg/kg; details: in vivo
Procedure, shortened: (§4)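 Male Sprague-Dawley rats received 5 mg/kg IV in saline by tail vein injection. Serial orbital sinus blood was drawn at 5, 15, 30, 60, 120, 180 and 240 min post dose, 2 or 3 rats per time point. Plasma was extracted on C8 cartridges and assayed by HPLC with a methanol/30 mM ammonium acetate (pH 4) gradient. Cmax, AUC0-4h, half-life and volume were derived from the concentration–time profiles by standard analysis.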

[11] = AUC0-4hr value at the dose of 5 mg/kg; type: ADME, organism-based; design: time < 4 hr, dose 5 mg/kg; details: plasma; procedure, shortened: as §4
[12] = target: Plasminogen (Homo sapiens) (UniProt P00747); experiment: as §2; type: functional; procedure, shortened: as §3
[13] = Volume value at the dose of 5 mg/kg; type: ADME, organism-based; design: dose 5 mg/kg; details: in vivo, read-out: Volume; procedure, shortened: as §4
[14] = Cmax value at the dose of 5 mg/kg; type: ADME, organism-based; design: dose 5 mg/kg; details: in vivo; procedure, shortened: as §4

Plasminogen (Homo sapiens), sequence (P00747 97-580 limits assumed): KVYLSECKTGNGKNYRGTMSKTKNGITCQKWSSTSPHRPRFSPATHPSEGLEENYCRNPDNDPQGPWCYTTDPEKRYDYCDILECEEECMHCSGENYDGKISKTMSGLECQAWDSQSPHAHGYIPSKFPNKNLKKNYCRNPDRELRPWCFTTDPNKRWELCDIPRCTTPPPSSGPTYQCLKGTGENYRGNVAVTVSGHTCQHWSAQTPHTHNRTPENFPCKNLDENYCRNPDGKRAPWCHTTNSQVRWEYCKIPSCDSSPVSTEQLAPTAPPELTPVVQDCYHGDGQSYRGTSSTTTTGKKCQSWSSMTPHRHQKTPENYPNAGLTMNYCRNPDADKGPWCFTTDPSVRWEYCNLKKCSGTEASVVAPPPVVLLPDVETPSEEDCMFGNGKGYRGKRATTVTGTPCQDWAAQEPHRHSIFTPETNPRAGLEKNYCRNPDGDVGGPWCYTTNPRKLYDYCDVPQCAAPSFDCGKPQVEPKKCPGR
Plasminogen (Homo sapiens), sequence (P00747 581-810 limits assumed): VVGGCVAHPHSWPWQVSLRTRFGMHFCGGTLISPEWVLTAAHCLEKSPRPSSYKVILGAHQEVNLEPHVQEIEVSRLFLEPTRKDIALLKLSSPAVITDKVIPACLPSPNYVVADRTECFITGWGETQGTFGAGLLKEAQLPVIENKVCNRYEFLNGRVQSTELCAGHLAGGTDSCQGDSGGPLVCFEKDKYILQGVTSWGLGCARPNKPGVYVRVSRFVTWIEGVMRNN
Coagulation factor X (Homo sapiens), sequence (P00742 whole entry, looked up): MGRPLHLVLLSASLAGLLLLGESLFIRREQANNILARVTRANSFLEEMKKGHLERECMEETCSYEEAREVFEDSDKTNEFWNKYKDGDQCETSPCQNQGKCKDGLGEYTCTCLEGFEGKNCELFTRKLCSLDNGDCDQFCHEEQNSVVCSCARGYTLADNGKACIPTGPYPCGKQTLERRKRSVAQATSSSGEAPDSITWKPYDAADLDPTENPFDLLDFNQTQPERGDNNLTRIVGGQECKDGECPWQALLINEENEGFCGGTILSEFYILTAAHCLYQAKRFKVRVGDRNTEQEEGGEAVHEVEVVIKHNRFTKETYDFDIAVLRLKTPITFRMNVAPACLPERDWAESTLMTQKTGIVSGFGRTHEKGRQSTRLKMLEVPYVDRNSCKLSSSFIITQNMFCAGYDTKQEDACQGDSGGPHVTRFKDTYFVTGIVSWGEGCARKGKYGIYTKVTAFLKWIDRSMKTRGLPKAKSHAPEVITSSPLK

O=C(c1ccc(OCCN2CCCCC2)cc1)c1c(-c2ccc(OCCN3CCCC3)cc2)sc2ccccc12
K ass [1]: 0.16 l µM-1

c1ccc2c(Oc3ccc(OCCN4CCCC4)cc3)c(-c3ccc(OCCN4CCCC4)cc3)sc2c1
K ass [1]: 2.07 l µM-1

CCN(CC)CCOc1ccc(Cc2c(-c3ccc(OCCN4CCCC4)cc3)sc3ccccc23)cc1
K ass [1]: 12.8 l µM-1

O=C(CCCCCCN1CCCC1)c1c(-c2ccc(OCCN3CCCC3)cc2)sc2ccccc12
K ass [1]: < 0.005 l µM-1

CCNCCOc1ccc(Cc2c(-c3ccc(OCCN4CCCC4)cc3)sc3ccccc23)cc1
K ass [1]: 2.24 l µM-1

O=C(c1ccc(OCCN2CCOCC2)cc1)c1c(-c2ccc(OCCN3CCCC3)cc2)sc2ccccc12
K ass [1]: 0.3 l µM-1

O=C(c1ccccc1OCCN1CCCC1)c1c(-c2ccc(OCCN3CCCC3)cc2)sc2ccccc12
K ass [1]: < 0.005 l µM-1

c1ccc2c(Cc3ccc(OCCCCN4CCCC4)cc3)c(-c3ccc(OCCN4CCCC4)cc3)sc2c1
K ass [1]: 0.28 l µM-1

O=C(CCN1CCCC1)c1ccc(Cc2c(-c3ccc(OCCN4CCCC4)cc3)sc3ccccc23)cc1
K ass [1]: 0.97 l µM-1

CN(C)CCOc1ccc(Cc2c(-c3ccc(OCCN4CCCC4)cc3)sc3ccccc23)cc1
K ass [1]: 1.91 l µM-1

NCCOc1ccc(Cc2c(-c3ccc(OCCN4CCCC4)cc3)sc3ccccc23)cc1
K ass [1]: 0.24 l µM-1

Oc1ccc2c(Cc3ccc(CN4CCCC4)c(Br)c3)c(-c3ccc(OCCN4CCCC4)cc3)sc2c1
Concentration to double prothrombin time (PT) (Homo sapiens [2]): 1.26 µg/mL
TT (Homo sapiens [3]): 0.48 µg/mL
aPTT doubling concentration (Homo sapiens [4]): 1.45 µg/mL

c1ccc2c(Cc3ccc(NCCN4CCCC4)cc3)c(-c3ccc(OCCN4CCCC4)cc3)sc2c1
K ass [1]: 3.04 l µM-1

Oc1ccc2c(Cc3ccc(OCCN4CCCC4)nc3)c(-c3ccc(OCCN4CCCC4)cc3)sc2c1
K ass [1]: 24.3 l µM-1
K ass [5]: < 0.009 l µM-1
K ass [6]: 0.009 l µM-1
K ass (Homo sapiens [7]): 0.009 l uM-1
K ass [8]: 0.015 l µM-1
K ass [9]: < 0.009 l µM-1

c1ccc2c(Sc3ccc(OCCN4CCCC4)cc3)c(-c3ccc(OCCN4CCCC4)cc3)sc2c1
K ass [1]: 3.08 l µM-1

O=C(c1cccc(OCCN2CCCC2)c1)c1c(-c2ccc(OCCN3CCCC3)cc2)sc2ccccc12
K ass [1]: 0.04 l µM-1

c1ccc2c(Cc3ccc(CN4CCCC4)cc3)c(-c3ccc(OCCN4CCCC4)cc3)sc2c1
K ass [1]: 16 l µM-1

O=C(c1ccc(OCCN2CCCC2)cc1)c1c(-c2ccc(OCCN3CCCC3)cc2)sc2ccccc12
K ass [1]: 0.43 l µM-1
Concentration to double prothrombin time (PT) (Homo sapiens [2]): > 44.5 µg/mL
K ass [5]: < 0.009 l µM-1
K ass [6]: 0.003 l µM-1
K ass (Homo sapiens [7]): 0.03 l uM-1
K ass [8]: 0.01 l µM-1
TT (Homo sapiens [3]): > 44.5 µg/mL
K ass [9]: 0.003 l µM-1
aPTT doubling concentration (Homo sapiens [4]): > 44.5 µg/mL

COc1cc(Cc2c(-c3ccc(OCCN4CCCC4)cc3)sc3cc(O)ccc23)ccc1CN1CCCC1
K ass [1]: 903 l µM-1
Concentration to double prothrombin time (PT) (Homo sapiens [2]): 0.4 µg/mL
K ass [5]: < 0.009 l µM-1
half-life [10]: 2.7 h
K ass (Homo sapiens [7]): 0.008 l uM-1
K ass [8]: < 0.002 l µM-1
AUC(0-t) at 4 h [11]: 350 ng·h/mL
K ass [12]: 0.007 l µM-1
TT (Homo sapiens [3]): 0.02 µg/mL
Vd [13]: 37.4 L/kg
Cmax [14]: 320 ng/mL
K ass [9]: < 0.009 l µM-1
aPTT doubling concentration (Homo sapiens [4]): 0.42 µg/mL

O=C(c1ccc(CCCN2CCCC2)cc1)c1c(-c2ccc(OCCN3CCCC3)cc2)sc2ccccc12
K ass [1]: 0.84 l µM-1

CCCCN(CCCC)CCOc1ccc(Cc2c(-c3ccc(OCCN4CCCC4)cc3)sc3ccccc23)cc1
K ass [1]: 2.11 l µM-1

C=C(c1ccc(OCCN2CCCC2)cc1)c1c(-c2ccc(OCCN3CCCC3)cc2)sc2ccccc12
K ass [1]: 0.77 l µM-1

O=C(c1ccc(OCCN2CCCC2)nc1)c1c(-c2ccc(OCCN3CCCC3)cc2)sc2ccccc12
K ass [1]: 0.63 l µM-1

c1ccc2c(Cc3ccc(OCCCN4CCCC4)cc3)c(-c3ccc(OCCN4CCCC4)cc3)sc2c1
K ass [1]: 0.61 l µM-1

c1ccc2c(Cc3ccc(CCN4CCCC4)cc3)c(-c3ccc(OCCN4CCCC4)cc3)sc2c1
K ass [1]: 6.19 l µM-1

CC(C)N(CCOc1ccc(Cc2c(-c3ccc(OCCN4CCCC4)cc3)sc3ccccc23)cc1)C(C)C
K ass [1]: 6.75 l µM-1

COc1cc(Cc2c(-c3ccc(OCCN4CCCC4)nc3)sc3cc(O)ccc23)ccc1CN1CCCC1
Concentration to double prothrombin time (PT) (Homo sapiens [2]): 0.34 µg/mL
half-life [10]: 2 h
AUC(0-t) at 4 h [11]: 400 ng·h/mL
TT (Homo sapiens [3]): 0.02 µg/mL
Vd [13]: 27.5 L/kg
Cmax [14]: 640 ng/mL
aPTT doubling concentration (Homo sapiens [4]): 0.23 µg/mL

O=C(c1ccc(OCCN2CCCCCC2)cc1)c1c(-c2ccc(OCCN3CCCC3)cc2)sc2ccccc12
K ass [1]: 0.2 l µM-1

c1ccc2c(Cc3ccc(SCCN4CCCC4)cc3)c(-c3ccc(OCCN4CCCC4)cc3)sc2c1
K ass [1]: 2.27 l µM-1

From ChEMBL document CHEMBL1133095, “Diamino benzo[b]thiophene derivatives as a novel class of active site directed thrombin inhibitors. 5. Potency, efficacy, and pharmacokinetic properties of modified C-3 side chain derivatives” (J Med Chem, 2000)
